Screening results (PubChem BioAssay)
ABCB1 inh: inhibitors of human ABCB1 transporter, ABCG2 counter-screen; P08183; CCRF-Adr cells, JC-1 efflux, flow cytometry; inhibition, % at 6.6 µM; 190,000 compounds, 0.067% hits; in the data active = inhibition above about 40%;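 note: 0% = vehicle and 100% = reference inhibitor; higher value means more JC-1 retained so stronger ABCB1 efflux block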
Target sequence (P08183 whole entry, looked up): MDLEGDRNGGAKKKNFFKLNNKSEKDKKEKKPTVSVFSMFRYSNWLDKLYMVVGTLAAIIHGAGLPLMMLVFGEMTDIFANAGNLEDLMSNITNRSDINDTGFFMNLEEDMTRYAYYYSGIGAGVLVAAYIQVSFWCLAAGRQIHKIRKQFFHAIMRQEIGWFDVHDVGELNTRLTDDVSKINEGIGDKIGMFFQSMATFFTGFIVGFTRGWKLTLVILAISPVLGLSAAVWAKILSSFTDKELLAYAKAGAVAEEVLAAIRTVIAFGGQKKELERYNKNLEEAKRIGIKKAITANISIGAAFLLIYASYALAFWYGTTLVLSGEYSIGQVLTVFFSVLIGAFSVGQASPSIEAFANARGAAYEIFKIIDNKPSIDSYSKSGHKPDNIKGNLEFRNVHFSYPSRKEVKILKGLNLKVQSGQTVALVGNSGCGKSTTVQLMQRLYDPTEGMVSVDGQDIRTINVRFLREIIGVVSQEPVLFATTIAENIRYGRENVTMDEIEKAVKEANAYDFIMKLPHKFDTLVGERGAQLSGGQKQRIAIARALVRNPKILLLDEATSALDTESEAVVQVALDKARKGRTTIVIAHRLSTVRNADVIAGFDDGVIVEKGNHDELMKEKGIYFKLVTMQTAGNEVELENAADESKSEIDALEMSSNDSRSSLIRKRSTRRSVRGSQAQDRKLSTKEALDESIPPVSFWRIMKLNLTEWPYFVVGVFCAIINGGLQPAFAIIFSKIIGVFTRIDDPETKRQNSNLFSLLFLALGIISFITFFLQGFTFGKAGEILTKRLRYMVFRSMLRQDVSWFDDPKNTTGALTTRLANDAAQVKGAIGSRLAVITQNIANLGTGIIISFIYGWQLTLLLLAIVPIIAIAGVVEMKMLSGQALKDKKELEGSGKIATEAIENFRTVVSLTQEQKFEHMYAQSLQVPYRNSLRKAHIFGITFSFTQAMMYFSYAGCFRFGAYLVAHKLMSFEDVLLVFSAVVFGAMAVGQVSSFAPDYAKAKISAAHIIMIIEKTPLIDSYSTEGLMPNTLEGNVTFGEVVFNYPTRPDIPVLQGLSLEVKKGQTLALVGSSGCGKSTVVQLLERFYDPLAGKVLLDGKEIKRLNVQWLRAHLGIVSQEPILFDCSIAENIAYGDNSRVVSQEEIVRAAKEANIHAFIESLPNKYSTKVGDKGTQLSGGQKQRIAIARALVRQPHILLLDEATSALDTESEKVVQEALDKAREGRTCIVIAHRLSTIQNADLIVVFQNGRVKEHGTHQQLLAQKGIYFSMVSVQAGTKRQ
EP2 antag: blocks the human prostaglandin E2 receptor EP2. C6 glioma cells expressing human EP2, cAMP TR-FRET; cells stimulated with saturating PGE2. 260,000 compounds, 0.52% hits. P43116. inhibition, % at 25 µM. AID 1422;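 active = percent inhibition above 40 after rounding to a whole number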;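 note: rat C6 glioma host cells with rolipram phosphodiesterase inhibitor present; the protocol text gives 20 µM as final concentration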
RBBP9 inhibitor: human RBBP9 hydrolase inhibition. O75884. inhibition, % at 7.94 µM. 220,000 compounds, 0.2% hits. recombinant RBBP9, FP-Rh probe fluorescence polarization;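 active = inhibition above the campaign mean of all tested compounds plus 3 SD, cut at about 14% in these data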;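 note: plate controls were DMSO wells with RBBP9 for no effect and wells lacking RBBP9 protein for full effect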
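Measured by: FP readout at 525/598 nm; material: recombinant human RBBP9; also added: Serine-hydrolase probe FP-Rh, 375 nM pre-mixing; medium: Tris buffer pH 8.0, NaCl, Pluronic; replication: one well per compound; doses: one concentration, 7.94 µM nominal, 0.794% DMSO; timing: preincubation 30 min plus labeling 45 min at 25 °C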
ABCG2 block: human ABCG2 inhibition, ABCB1 as counter-screen | 190,000 compounds, 0.1% hits | IgMXP3 cells, JC-1 efflux, flow cytometry | Q9UNQ0 | inhibition, % at 6.6 µM;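 active = inhibition above 80%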;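 note: 0% = DMSO and 100% = nicardipine control wells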
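Measure – % inhibition of efflux relative to nicardipine and DMSO · Test system – ABCG2 IgMXP3 and barcoded ABCB1 CCRF-Adr cell mix · Control set – nicardipine as high control, DMSO as low control · Compound – one concentration, 6.6 µM final · Signal – flow cytometry of retained JC-1 fluorescence · Timing – 10 min exposure at 25 °C with rotation, no wash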
EP2 modulator: modulates human prostaglandin E2 receptor EP2 signaling | P43116 | EP2-expressing cells, cAMP HTRF FRET, PGE2 co-stimulation | induction, % at 25 µM | 260,000 compounds, 0.83% hits;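 active = compounds whose cAMP rise, as percent of the full-agonist control response, exceeds 60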;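 note: rat C6 glioma line stably carrying human EP2 under a CMV promoter; the protocol text gives 20 µM as final concentration; 100% = response of wells given 1 µM PGE2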
EP2 confirm: EP2 receptor cAMP induction, counter-screens negative | calls only at 20 µM (by protocol) | shares compounds with EP2 modulator | 1,300 compounds, 47% hits | C6 glioma EP2 cells, cAMP HTRF induction; plus low (about EC15) PGE2 agonist;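 active = cAMP induction above 50% in the main assay while under 30% in all four parallel counter assays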;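 note: rat C6 glioma cells stably expressing human EP2 receptor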
Starred values were filed as active, the others as inactive; i = inactive; x = no result given; + = active, no number. An excerpt weighted towards active compounds, which were near 1.5% of everything screened.

SMILES | ABCB1 inh | EP2 antag | RBBP9 inhibitor | ABCG2 block | EP2 modulator | EP2 confirm
C#CCSc1nc(Cc2ccc(Cl)cc2)nc2ccccc12 | 0 | 3 | 1 | 1 | 67* | +
Cn1c(NCCc2ccccc2)cc(=O)n(C)c1=O | 0 | 14 | 0 | 1 | 1 | x
NC(=O)C1CCN(C(=O)C2CC(c3cccc(Br)c3)=NO2)CC1 (configuration not stated) | x | 7 | x | x | -43 | x
c1ccc(Cn2c(-c3ccccc3)nc3nc4ccccc4nc32)cc1 | 1 | 11 | -4 | 0 | 67* | +
FC(F)(F)c1nnc(-c2ccccc2)nc1Sc1ccccc1 | 0 | 20 | 7 | 3 | 75* | i
CCOc1ccccc1NC1c2ccccc2C(=O)N1c1ccc(C)cn1 (configuration not stated) | 1 | 5 | 0 | 3 | 81* | i
CC(C)CCn1c(N2CCN(c3cccc(Cl)c3)CC2)nc2c1c(=O)[nH]c(=O)n2C | 1 | 8 | -10 | 4 | 65* | i
O=C(O)c1ccc(CNCc2cccc(Cl)c2Cl)cc1 | 1 | 7 | -4 | 4 | 68* | i
C[C@H](Cn1nnc2ccccc21)NC(=O)Cc1n[nH]c(=O)c2ccccc12 | x | 9 | x | x | 1 | x
COc1ccc(-c2csc3nc(C)nc(N4CCC(C)CC4)c23)cc1OC | 2 | 12 | -2 | 6 | 70* | i
COC(=O)c1c(NC(=O)c2ccc(Br)s2)sc2c1CCC2 | 0 | 9 | -4 | 5 | 67* | i
CCOC(=O)C1=CN(CC2CCCO2)C=C(C(=O)OCC)C1c1ccccc1C(F)(F)F (configuration not stated) | 5 | 5 | -3 | 4 | 74* | i
COc1ccccc1CN(C)CC(=O)Nc1ccccc1-c1ccccc1 | 1 | 8 | -8 | 2 | 71* | +
COc1cccc(NC(=O)Cc2ccccc2)c1 | 0 | 12 | 2 | 1 | -6 | x
CCOC(=O)c1cc(-c2ccc(Cl)cc2)nc2c1c(=O)[nH]c(=O)n2CCOC | 2 | 1 | 3 | 19 | 6 | x
Cn1cccc1/C=C1\Cc2ccccc2C1=O | 1 | 6 | -1 | 10 | -46 | x
CN(C)CCSc1nc(-c2ccccc2)nc2c1COC(C)(C)C2 | 0 | 3 | -4 | 1 | 6 | x
COc1cc2cc(Br)cc(Br)c2nc1C | 0 | 14 | 0 | 6 | 78* | i
Cc1sc(NC(=O)Cc2ccc3c(c2)OCO3)nc1-c1ccc2c(c1)CCN2C(=O)c1cccc(F)c1 | 1 | 5 | 3 | 1 | 72* | i
Cc1cc(C)c2c(c1)-c1c(ssc1=S)C(C)(C)N2C(=O)Cn1nc(C)cc1C | x | 10 | x | x | 31 | x
COc1ccc(S(=O)(=O)N(Cc2cccs2)C2CCCC2)cc1 | 2 | 5 | -6 | 9 | 81* | +
CCOC(=O)c1c(NC(=O)c2cccs2)sc2c1CCCC2 | 0 | 18 | -5 | 0 | 56 | i
COc1ccccc1NC(=O)c1c(NC(=O)CCC(=O)O)sc2c1CCCCC2 | x | 14 | -4 | x | 12 | x
Cc1nc2sc3c(c2c2nnc(SCC(=O)NCc4ccc5c(c4)OCO5)n12)CCC(C)C3 (configuration not stated) | x | 10 | x | x | 32 | x
COc1ccc(N2CCN(c3nc4c(c(=O)[nH]c(=O)n4C)n3Cc3cccc(C)c3)CC2)cc1 | 3 | 7 | -1 | 6 | 70* | i
SMILES | ABCB1 inh | EP2 antag | RBBP9 inhibitor | ABCG2 block | EP2 modulator | EP2 confirm
O=C(CN1CCN(Cc2ccccc2)CC1)Nc1ccccc1-c1ccccc1 | 1 | 18 | -1 | 0 | 66* | i
CC(C)[C@@H](Cn1nc(C2CC2)ccc1=O)NC(=O)c1cccc2cccnc12 | x | 6 | x | x | 22 | x
COc1cccc(N=c2oc3c(C)ncc(CO)c3cc2C(=O)Nc2ccccc2OC)c1 | 3 | x | 1 | 9 | 68* | i
Cc1ccc(NC(=O)c2c([N+](=O)[O-])c(C(C)(C)C)nn2C)c(C)c1 | 3 | 4 | -7 | 22 | -2 | x
CC(C)(C)NC(=O)C(c1ccccn1)N(C(=O)c1csnn1)c1ccc(Cl)cc1 (configuration not stated) | x | 11 | x | x | -2 | x
CCN(CC)C1=C(C(=O)c2ccccc2)NS(=O)(=O)c2ccccc21 | x | 14 | x | x | -15 | x
